{"source": "ChEMBL document CHEMBL1208712", "about": "“Synthesis and anti-HCV activity of 3',4'-oxetane nucleosides” (Bioorg Med Chem Lett, 2010)", "key": {"[1]": {"assay": "Inhibition of HCV NS5B polymerase after 30 mins", "parameters": "species or system Hepacivirus hominis"}, "[2]": {"test_system": "Hepatitis C virus", "assay": "Antiviral activity against HCV 1a infected in human HB-1 cells assessed as inhibition of viral RNA replication after 24 hrs", "assay_type": "functional, organism-based, Hepacivirus hominis", "settings": "subtype 1a, HB1, 24 h"}, "[3]": {"assay": "Cytotoxicity against human HuH7 cells by MTS assay", "assay_type": "cell-based, Huh-7", "how_it_was_run": "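Tested at concentrations up to 50.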"}}}
{"smiles": "Nc1ccn([C@@H]2O[C@@]3(COP(=O)(O)OP(=O)(O)OP(=O)(O)O)CO[C@H]3[C@H]2F)c(=O)n1", "values": [{"measurement": "IC50", "setting": "[1]", "result": 31, "unit": "µM"}]}
{"smiles": "Nc1ccn([C@@H]2O[C@@]3(COP(=O)(O)OP(=O)(O)OP(=O)(O)O)CO[C@H]3[C@@H]2F)c(=O)n1", "values": [{"measurement": "IC50", "setting": "[1]", "result": 78.9, "unit": "µM"}]}
{"smiles": "Nc1ccn([C@@H]2O[C@@]3(COP(=O)(O)OP(=O)(O)OP(=O)(O)O)CO[C@H]3C2(F)F)c(=O)n1", "values": [{"measurement": "IC50", "setting": "[1]", "result": 32.8, "unit": "µM"}]}
{"smiles": "C[C@@]1(F)[C@@H]2OC[C@]2(CO)O[C@H]1n1ccc(N)nc1=O", "values": [{"measurement": "EC90", "setting": "[2]", "result": "> 50", "unit": "µM"}, {"measurement": "CC50", "setting": "[3]", "result": "> 50", "unit": "µM"}]}
{"smiles": "Nc1ccn([C@@H]2O[C@@]3(CO)CO[C@H]3[C@H]2F)c(=O)n1", "values": [{"measurement": "EC90", "setting": "[2]", "result": "> 50", "unit": "µM"}, {"measurement": "CC50", "setting": "[3]", "result": "> 50", "unit": "µM"}]}
{"smiles": "Nc1ccn([C@@H]2O[C@@]3(CO)CO[C@H]3[C@@H]2F)c(=O)n1", "values": [{"measurement": "EC90", "setting": "[2]", "result": "> 50", "unit": "µM"}, {"measurement": "CC50", "setting": "[3]", "result": "> 50", "unit": "µM"}]}
{"smiles": "Nc1ccn([C@@H]2O[C@@]3(CO)CO[C@H]3C2(F)F)c(=O)n1", "values": [{"measurement": "EC90", "setting": "[2]", "result": "> 50", "unit": "µM"}, {"measurement": "CC50", "setting": "[3]", "result": "> 50", "unit": "µM"}]}
{"smiles": "CO[C@H]1[C@H](n2ccc(N)nc2=O)O[C@@]2(CO)CO[C@@H]12", "values": [{"measurement": "EC90", "setting": "[2]", "result": "> 50", "unit": "µM"}, {"measurement": "CC50", "setting": "[3]", "result": "> 50", "unit": "µM"}]}
{"smiles": "Nc1ncnc2c1ncn2[C@@H]1O[C@@]2(CO)CO[C@H]2[C@H]1F", "values": [{"measurement": "EC90", "setting": "[2]", "result": "> 50", "unit": "µM"}, {"measurement": "CC50", "setting": "[3]", "result": "> 50", "unit": "µM"}]}
{"smiles": "C[C@@]1(F)[C@H](O)[C@@H](CO)O[C@H]1n1ccc(N)nc1=O", "values": [{"measurement": "EC90", "setting": "[2]; read-out: EC90", "result": 4.6, "unit": "µM"}, {"measurement": "CC50", "setting": "[3]", "result": "> 50", "unit": "µM"}]}
{"smiles": "Nc1ccn([C@@H]2O[C@H](CO)[C@@H](O)[C@H]2F)c(=O)n1", "values": [{"measurement": "EC90", "setting": "[2]", "result": 5.21, "unit": "µM"}, {"measurement": "CC50", "setting": "[3]", "result": "> 50", "unit": "µM"}]}
{"smiles": "Nc1ccn([C@@H]2O[C@H](CO)[C@@H](O)[C@@H]2F)c(=O)n1", "values": [{"measurement": "EC90", "setting": "[2]", "result": "> 50", "unit": "µM"}, {"measurement": "CC50", "setting": "[3]", "result": "> 50", "unit": "µM"}]}
{"smiles": "Nc1ccn([C@@H]2O[C@H](CO)[C@@H](O)C2(F)F)c(=O)n1", "note": "[GEMCITABINE]", "values": [{"measurement": "EC90", "setting": "[2]", "result": "< 1", "unit": "µM"}, {"measurement": "CC50", "setting": "[3]", "result": "< 0.1", "unit": "µM"}]}
{"smiles": "C[C@@]1(F)[C@H](O)[C@@H](COP(=O)(O)OP(=O)(O)OP(=O)(O)O)O[C@H]1n1ccc(N)nc1=O", "note": "[PSI-6130-TP]", "values": [{"measurement": "IC50", "setting": "[1]", "result": 5.37, "unit": "µM"}, {"measurement": "Ki", "setting": "[1]", "result": 0.059, "unit": "µM"}]}
